What was measured:
[1] = molecular target: T1, C-X-C chemokine receptor type 4 (Homo sapiens, UniProt P61073); assay: Competitive inhibition of [125I]-CXCL12 binding to CXCR4 in human Jurkat cells at 1 uM in absence of ZnCl2 after 2 hrs by gamma counting analysis relative to control; assay type: cell-based
[2] = Cytotoxicity against human MT4 cells in absence of ZnCl2; assay type: cell-based
[3] = tested on: Human immunodeficiency virus 1; assay: Antiviral activity against R5 tropic HIV-1 NL(AD8) infected in human MT4 cells assessed as protection against virus-induced cytopathic effect at 10 uM in absence of ZnCl2 after 5 days by MTT assay; assay type: functional; conditions: Human immunodeficiency virus 1, NL(AD8), MT4, 120 h
[4] = tested on: Human immunodeficiency virus 1; assay: Antiviral activity against X4 tropic HIV-1 NL4-3 infected in human MT4 cells assessed as protection against virus-induced cytopathic effect in presence of ZnCl2 after 5 days by MTT assay; assay type: functional, organism-based; conditions: Human immunodeficiency virus 1, NL4-3, MT4, 120 h
Outline: (§1)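 Protection of MT-4 cells from X4 HIV-1 NL4-3 cytopathicity. Infected cells (MOI 0.001, 2.0 × 10^4 cells/well) received graded compound concentrations, without or with ZnCl2 (10 eq), for 5 days at 37 °C. Viable cells were counted by MTT. EC50 is the concentration giving 50% protection; mean of at least three independent experiments.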

[5] = molecular target: T1, C-X-C chemokine receptor type 4; assay: Competitive inhibition of [125I]-CXCL12 binding to CXCR4 in human Jurkat cells at 1 uM in presence of ZnCl2 after 2 hrs by gamma counting analysis relative to control; assay type: cell-based
[6] = molecular target: T1, C-X-C chemokine receptor type 4; assay: Competitive inhibition of TAMRAAc-TZ14011 binding to CXCR4 (unknown origin) expressed in CHO cells at 1 uM in absence of ZnCl2 by NanoBRET assay relative to control; assay type: cell-based
Outline: (§2)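 Single-point competition in CHO cells stably expressing N-terminally Nluc-tagged CXCR4 (5 x 10^4 cells, seeded 24 h earlier at 37 °C, 5% CO2, medium then replaced with OptiMEM). Cells were incubated with 10 nM TAMRA-Ac-TZ14011 plus 1 µM compound, without or with 10 µM ZnCl2 (10 eq), for 1 h at 25 °C. Furimazine was added and BRET read as acceptor (>610 nm) over donor (460 nm). Inhibition is relative to no compound and to excess Ac-TZ14011; mean ± SEM, n = 3.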

[7] = tested on: Human immunodeficiency virus 1; assay: Antiviral activity against R5 tropic HIV-1 NL(AD8) infected in human MT4 cells assessed as protection against virus-induced cytopathic effect at 10 uM in presence of ZnCl2 after 5 days by MTT assay; assay type: functional; conditions: Human immunodeficiency virus 1, NL(AD8), MT4, 120 h
[8] = Cytotoxicity against human MT4 cells in presence of ZnCl2; assay type: cell-based
Outline: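 MT-4 viability with compound plus ZnCl2 (10 eq). CC50 is the concentration giving 50% reduction in viable cells; mean of at least three independent experiments.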

[9] = molecular target: T1, C-X-C chemokine receptor type 4; assay: Competitive inhibition of TAMRAAc-TZ14011 binding to CXCR4 (unknown origin) expressed in CHO cells in presence of ZnCl2 by NanoBRET assay relative to control; assay type: cell-based
Outline: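 Cells were incubated with 10 nM TAMRA-Ac-TZ14011 and compound plus ZnCl2 (10 eq). Furimazine was added and BRET ratio taken as >610 nm over 460 nm emission. Inhibition is scaled between no compound and excess Ac-TZ14011.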

[10] = tested on: Human immunodeficiency virus 1; assay: Antiviral activity against X4 tropic HIV-1 NL4-3 infected in human MT4 cells assessed as protection against virus-induced cytopathic effect in absence of ZnCl2 after 5 days by MTT assay; assay type: functional, organism-based; conditions: Human immunodeficiency virus 1, NL4-3, MT4, 120 h; outline: as §1
[11] = molecular target: T1, C-X-C chemokine receptor type 4; assay: Competitive inhibition of TAMRAAc-TZ14011 binding to CXCR4 (unknown origin) expressed in CHO cells at 1 uM in presence of ZnCl2 by NanoBRET assay relative to control; assay type: cell-based; outline: as §2

T1 sequence (P61073 whole entry): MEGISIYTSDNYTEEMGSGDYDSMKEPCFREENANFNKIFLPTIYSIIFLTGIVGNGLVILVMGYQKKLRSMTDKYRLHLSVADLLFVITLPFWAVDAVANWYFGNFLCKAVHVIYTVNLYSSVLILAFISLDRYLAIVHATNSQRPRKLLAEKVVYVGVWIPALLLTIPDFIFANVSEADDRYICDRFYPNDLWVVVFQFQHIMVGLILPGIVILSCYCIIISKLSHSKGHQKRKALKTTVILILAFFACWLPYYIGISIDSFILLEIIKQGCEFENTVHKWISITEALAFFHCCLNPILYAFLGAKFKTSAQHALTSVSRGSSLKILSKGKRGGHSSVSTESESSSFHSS

**Q.** For `c1ccc(CN(Cc2ccc3c(CN4CCCNCCNCCCNCC4)cccc3c2)Cc2ccccn2)nc1`, which inhibition [1] is on record?
**A.** 81.7%

**Q.** And the CC50 [2]?
**A.** > 10000 nM

**Q.** What about the inhibition at 10 µM [3] of the same molecule?
**A.** < 30%

**Q.** And the EC50 [4]?
**A.** 28 nM

**Q.** What about the inhibition [5] of the same molecule?
**A.** 77.3%

**Q.** What about the inhibition [6] of the same molecule?
**A.** 81.5%

**Q.** What about the inhibition at 10 µM [7] of the same molecule?
**A.** < 30%

**Q.** And the CC50 [8]?
**A.** > 10000 nM

**Q.** What about the IC50 [9] of the same molecule?
**A.** 1.6 nM

**Q.** What about the EC50 [10] of the same molecule?
**A.** 220 nM

**Q.** And the inhibition [11]?
**A.** 107%

Reference: ChEMBL document CHEMBL4368937, “Design, synthesis and biological evaluation of low molecular weight CXCR4 ligands” (Bioorg Med Chem, 2019)
